Results collected from several papers.
Lines come from different studies, so protocols differ.
Cell line: MDA-MB-231
Read-out: cell growth or viability

SMILES	test	conditions	measurement	value
COc1cccc2c1C(=O)c1c(O)c3c(c(O)c1C2=O)C[C@@](O)(C(=O)CO)C[C@@H]3O[C@H]1C[C@H](N)[C@H](O)[C@H](C)O1	MTT	3.125 µM, 24 h	viability	52.6%
CCOc1cc(CN2CCc3cc(O)c(OC)cc3C2)cc(OCC)c1OCC	WST-1	96 h	GI50	> 100 µM
c1ccc2[nH]c(-c3ccncc3)nc2c1	MTT	48 h	IC50	> 100 µM
COc1cc2c(cc1O)CCN(Cc1cccc(NC(C)=O)c1)C2	WST-1	96 h	GI50	> 100 µM
Cc1ccc2nc(-c3ccc(Cl)c(Cl)c3)[nH]c2c1	MTT	48 h	IC50	60.2 µM
C[C@]12CC[C@@H]3c4ccc(O)cc4CC[C@H]3[C@@H]1CC[C@@H]2O	ATP luminescence	72 h	EC50	35.8 µM
CCOC(=O)C(C(C)=O)=C1Sc2nc3ccc(S(=O)(=O)N4CCCC4)cc3nc2S1	MTT	100 µM, 24 h	viability	3.7%
COc1cc2c(cc1O)CCN(Cc1cccc(OC(C)C)c1)C2	WST-1	96 h	GI50	86 µM
CCOc1ccc(-c2nc3ccc(C)cc3[nH]2)cc1	MTT	48 h	IC50	13.2 µM
CCOc1cccc(CN2CCc3cc(O)c(OC)cc3C2)c1	WST-1	96 h	GI50	> 100 µM
Clc1ccc(Cn2c(-c3ccc(Cl)cc3)nc3ccccc32)cc1	MTT		IC50	7.48 µM
O=C1CCCCC1=C1Sc2nc3ccc(S(=O)(=O)N4CCCC4)cc3nc2S1	MTT	100 µM, 24 h	viability	8.2%
CCc1cc(CN2CCc3cc(O)c(OC)cc3C2)cc(CC)c1CC	WST-1	96 h	GI50	26 µM
c1ccc2[nH]c(-c3ccc4c(c3)OCO4)nc2c1	MTT	48 h	IC50	> 100 µM
COc1cc(OC)c(CN2CCc3cc(OS(N)(=O)=O)c(OC)cc3C2)c(OC)c1	WST-1	96 h	GI50	> 100 µM
COc1ccc(-c2nc3ccc(C)cc3[nH]2)cc1OC	MTT	48 h	IC50	52.6 µM
CCCCCCCC(=O)NCC(=O)OC	MTT	10 µM, 48 h	inhibition	10%
CCc1cc(CN2CCc3cc(OS(N)(=O)=O)c(OC)cc3C2)cc(CC)c1CC	WST-1	96 h	GI50	5.7 µM
Cc1ccc2nc(-c3ccc([N+](=O)[O-])cc3)n(Cc3ccc(Cl)cc3)c2c1	MTT		IC50	9.02 µM
CCc1cccc(CN2CCc3cc(OS(N)(=O)=O)c(OC)cc3C2)c1	WST-1	96 h	GI50	8 µM
COc1cc2c(cc1O)CCN(Cc1cc(Cl)c(OC)c(OC)c1)C2	WST-1	96 h	GI50	0.4 µM
COc1ccc(-c2cn(-c3cc(=O)oc4ccc(Br)cc34)nn2)cc1	imaging	72 h	CC50	10.7 µM
COc1cc2c(cc1OS(N)(=O)=O)CCN(Cc1cccc(OS(N)(=O)=O)c1)C2	WST-1	96 h	GI50	34.9 µM
O=C(c1cc(Cc2n[nH]c(=O)c3ccccc23)ccc1F)N1CCN(C(=O)C2CC2)CC1	ATP luminescence	7 days	EC50	~5 µM
COc1cc2c(cc1OS(N)(=O)=O)CCN(Cc1cccc(NC(C)=O)c1)C2	WST-1	96 h	GI50	> 100 µM
Cc1ccc2nc(-c3cc(Br)ccc3O)[nH]c2c1	MTT	48 h	IC50	6.69 µM
N#CC(C(=O)Nc1cccc(C(F)(F)F)c1)=C1Sc2nc3ccc(S(=O)(=O)N4CCCC4)cc3nc2S1	MTT	3.125 µM, 24 h	viability	77.1%
CCOc1cccc(CN2CCc3cc(OS(N)(=O)=O)c(OC)cc3C2)c1	WST-1	96 h	GI50	0.65 µM
